Published values from different studies.
Compare with care: the assays were run in different laboratories.
Observed: enzyme activity
Action: inhibitor
KIT: Mast/stem cell growth factor receptor Kit (KIT, Homo sapiens, UniProt P10721)
KIT T670I: Mast/stem cell growth factor receptor Kit (KIT, Homo sapiens, UniProt P10721, T670I)

COc1cc(-c2cc(-c3ccc(N4CCNCC4)cc3)cnc2N)cc(OC)c1OC
inhibition (Mast/stem cell growth factor receptor Kit (KIT, Homo sapiens, UniProt P10721, V560G); 1 µM): 5%

COc1cc2nccc(Oc3ccc(NC(=O)c4c5n(n(-c6ccc(F)cc6)c4=O)CCCC5)cc3)c2cc1OC
inhibition (KIT; 0.1 µM): -1%

O=C(CSc1nc2nccnc2c(=O)n1CCc1ccccc1)Nc1nccs1
inhibition (Mast/stem cell growth factor receptor Kit (KIT, Homo sapiens, UniProt P10721, T670I/V559D); 10 µM): 1%

COc1cc2ncnc(Nc3ccc(Oc4ccccc4)cc3C)c2cc1OC
inhibition (KIT T670I; 1 µM): -9%

CC/C(=N\NC(=O)NCc1cccc(O)c1)c1ccc(O)c(C)c1O
inhibition (Mast/stem cell growth factor receptor Kit (KIT, Homo sapiens, UniProt P10721, D816V); 0.1 µM): 1.4%

CS(=O)(=O)Nc1cccc(-c2csc(NC(=O)CSc3nc4nccnc4c(=O)n3CCc3ccccc3)n2)c1
inhibition (KIT; 10 µM): -5%

COc1cc2ncnc(Nc3ccc(Oc4ccccc4)c(C)c3C)c2cc1OC
inhibition (KIT T670I; 1 µM): -7%

CN1CC(Oc2cnc(C#N)cc2-c2ccn3nc(NC(=O)C4CC4)cc3c2)C1
inhibition (KIT; 1 µM): 4%

CN(C)C1CCN(CC#Cc2nn(C3CCCC3)c3nc(NCc4ccccc4)ncc23)C1 (stereo not shown)
inhibition (KIT; FRET; 10 µM): 11%

CCOc1cc(-c2nncn2C)ccc1Nc1ncc2cc(C)nc(NCC(C)(C)C)c2n1
inhibition (KIT; FRET; 1 µM): < 15%
